pEC50, pIC50: −log10 of the molar value.
Legend:
[1] = Toxicity measured in CEM cells in the absence of virus.; assay type: cell-based; settings: human, CEM cells (CCRF-CEM); read-out: TC50 (the source's name)
[2] = test system: Human immunodeficiency virus 1; assay: Antiviral activity in HIV infected CEM cells as effective concentration at which 50% of the cells are protected from cytopathic effect.; assay type: functional, organism-based; settings: Human immunodeficiency virus 1, CCRF-CEM
In short: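 HIV-IIIB-infected human lymphocyte-derived CEM cells. EC50 is the drug concentration at which 50% of cells are protected from HIV cytopathic effects. Testing was done at Southern Research Institute.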

[3] = target: Human immunodeficiency virus type 1 protease (Human immunodeficiency virus 1, UniProt Q72874); assay: HIV-1 protease inhibition.
In short: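 Affinity-purified HIV-1 protease (1.5 nM final) with 40 µM peptide substrate His-Lys-Ala-Arg-Val-Leu-(p-NO2-Phe)-Glu-Ala-Nle-Ser-NH2 and 1.0% DMSO. Buffer: 80 mM MES, 160 mM NaCl, 1.0 mM DTT, 1.0 mM EDTA, 0.1% PEG 8000, pH 6.2. Incubated 60 min at 37 °C, then quenched with TFA (2% final). Products separated by reverse-phase HPLC and read at 220 nm. Percent control derived from % conversion with vs without inhibitor; IC50 then determined.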

[4] = Bioavailability; assay type: ADME, organism-based; settings: eutheria, in vivo
In short: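 Dogs dosed at 10 mg/kg. Vehicle was either the sodium salt in normal saline or the free acid in 0.1 NaOH buffered to pH 10, depending on compound.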

[5] = Compound was evaluated for pharmacokinetic parameter, half life period (T1/2); assay type: ADME, organism-based; settings: in vivo
[6] = Compound was evaluated for pharmacokinetic parameter, area under curve (AUC); assay type: ADME; design: unit not given here
[7] = compound was evaluated for pharmacokinetic parameter, Tmax; assay type: ADME, organism-based; settings: in vivo
In short: (§1)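 Species-dependent dosing. Mice: 25 mg/kg po in 20% 0.1 N NaOH/80% 0.5% methylcellulose; values from a pool of five mice; plasma levels by HPLC. Rats: 10 mg/kg po by capsule or pH 7.4-buffered solution; average of two animals. Dogs: 10 mg/kg in saline (sodium salt) or pH 10-buffered 0.1 NaOH (free acid).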

[8] = Compound was evaluated for pharmacokinetic parameter, Tmax; assay type: ADME, organism-based; settings: in vivo
[9] = compound was evaluated for pharmacokinetic parameter, half life period (T1/2); assay type: ADME, organism-based; settings: in vivo; in short: as §1
[10] = Compound was evaluated for pharmacokinetic parameter, Cmax; assay type: ADME, organism-based; settings: in vivo
[11] = compound was evaluated for pharmacokinetic parameter, area under curve (AUC); assay type: ADME; in short: as §1
[12] = Compound was evaluated for pharmacokinetic parameter, Cmax in rat at 10 mg/kg po; settings: in vivo

SMILES | CC50 [1] [nM] | pEC50 [2] | pIC50 [3] | further results
Cc1cc(SC2=C(O)O[C@@](CCc3ccsc3)(C(C)C)CC2=O)c(C(C)(C)C)cc1CO | 95000 | 4.85 | 7.94 | –
Cc1cc(SC2=C(O)OC(CCc3cscc3C)(C(C)C)CC2=O)c(C(C)(C)C)cc1CO (stereo not drawn) | 51000 | 6.59 | 9.39 | –
Cc1cc(SC2=C(O)O[C@](CCc3ccc(N)cc3)(C(C)C)CC2=O)c(C(C)(C)C)cc1CO | 210000 | – | 9.96 | bioavailability [4]: 33%; half-life [5]: 132 min; AUC [6]: 82; Tmax [7]: 30 min; Tmax [8]: 30 min; half-life [9]: 222 min; Cmax [10]: 26.5 µM
Cc1cc(SC2=C(O)OC(CCc3cc[nH]n3)(C(C)C)CC2=O)c(C(C)(C)C)cc1CO (stereo not drawn) | 320000 | 5.25 | 9.55 | –
Cc1cc(SC2=C(O)OC(CCc3c[nH]cn3)(C(C)C)CC2=O)c(C(C)(C)C)cc1CO (stereo not drawn) | 200000 | 4.05 | 7.15 | –
Cc1cc(SC2=C(O)OC(CCc3ccsc3)(C(C)C)CC2=O)c(C(C)(C)C)cc1CO (stereo not drawn) | 110000 | 6.52 | 9.77 | half-life [5]: 210 min; AUC [6]: 221; AUC [11]: 21 µg/h/mL; Tmax [7]: 30 min; Tmax [8]: 30 min; half-life [9]: 564 min; Cmax [10]: 39.6 µM; Cmax [12]: 11.2 µM
Cc1cc(SC2=C(O)OC(CCc3ccncc3)(C(C)C)CC2=O)c(C(C)(C)C)cc1CO (stereo not drawn) | 296000 | 5.82 | 8.82 | –
Cc1cc(SC2=C(O)OC(CCc3ccc4[nH]ccc4c3)(C(C)C)CC2=O)c(C(C)(C)C)cc1CO (stereo not drawn) | 46000 | 6.17 | 9.01 | –
Cc1csc(CCC2(C(C)C)CC(=O)C(Sc3cc(C)c(CO)cc3C(C)(C)C)=C(O)O2)n1 (stereo not drawn) | 171000 | 6.10 | 9.35 | –
Cc1cc(SC2=C(O)OC(CCc3ccsc3CO)(C(C)C)CC2=O)c(C(C)(C)C)cc1CO (stereo not drawn) | 200000 | 6.04 | 7.85 | –
Cc1cc(SC2=C(O)OC(CCc3c[nH]c4ccccc34)(C(C)C)CC2=O)c(C(C)(C)C)cc1CO (stereo not drawn) | 46000 | 6.43 | 9.14 | –
Cc1cc(SC2=C(O)OC(CCc3nc4ccccc4s3)(C(C)C)CC2=O)c(C(C)(C)C)cc1CO (stereo not drawn) | 62000 | 5.82 | 8.85 | –
O=c1cc(-c2ccccc2)oc(O)c1Sc1ccccc1 | – | – | 5.52 | –
Cc1cc(SC2=C(O)OC(CCc3ccco3)(C(C)C)CC2=O)c(C(C)(C)C)cc1CO (stereo not drawn) | 190000 | 6.12 | 9.11 | –
CC(=O)Nc1nc(CCC2(C(C)C)CC(=O)C(Sc3cc(C)c(CO)cc3C(C)(C)C)=C(O)O2)cs1 (stereo not drawn) | 210000 | 4.64 | 7.74 | –
Cc1cc(SC2=C(O)OC(CCc3cncnc3)(C(C)C)CC2=O)c(C(C)(C)C)cc1CO (stereo not drawn) | > 200000 | 5.92 | 7.77 | –
Cc1cc(SC2=C(O)OC(CCc3cccnc3)(C(C)C)CC2=O)c(C(C)(C)C)cc1CO (stereo not drawn) | – | – | 9.03 | Tmax [8]: 30 min
Cc1cnc(CCC2(C(C)C)CC(=O)C(Sc3cc(C)c(CO)cc3C(C)(C)C)=C(O)O2)s1 (stereo not drawn) | 210000 | 5.72 | 7.72 | –
Cc1cc(SC2=C(O)OC(CCc3csc(C(C)C)n3)(C(C)C)CC2=O)c(C(C)(C)C)cc1CO (stereo not drawn) | 91000 | 4.64 | 8.80 | –

SMILES | CC50 [1] [nM] | pEC50 [2] | pIC50 [3] | further results
Cc1cc(SC2=C(O)OC(CCc3cnc(N)nc3)(C(C)C)CC2=O)c(C(C)(C)C)cc1CO (stereo not drawn) | > 200000 | 5.24 | – | –
Cc1cc(SC2=C(O)OC(CCc3scnc3C(C)C)(C(C)C)CC2=O)c(C(C)(C)C)cc1CO (stereo not drawn) | 102000 | 5.92 | 9.10 | –
Cc1cc(SC2=C(O)OC(CCc3ccccn3)(C(C)C)CC2=O)c(C(C)(C)C)cc1CO (stereo not drawn) | 249000 | 5.82 | 8.92 | –
Cc1cc(SC2=C(O)OC(CCc3nccs3)(C(C)C)CC2=O)c(C(C)(C)C)cc1CO (stereo not drawn) | 216000 | 6.15 | 9.24 | half-life [5]: 198 min; AUC [6]: 132; AUC [11]: 10000 ng·h/mL; Tmax [7]: 15 min; Tmax [8]: 30 min; half-life [9]: 732 min; Cmax [10]: 33 µM; Cmax ([12]; read-out: Cmax): 2.7 µM
Cc1cc(SC2=C(O)OC(CCc3ccc(CO)s3)(C(C)C)CC2=O)c(C(C)(C)C)cc1CO (stereo not drawn) | 182000 | 5.60 | 9.24 | –
Cc1cc(SC2=C(O)OC(CCc3cccs3)(C(C)C)CC2=O)c(C(C)(C)C)cc1CO (stereo not drawn) | 81000 | 6.30 | 9.46 | –
Cc1cc(SC2=C(O)OC(CCc3cncs3)(C(C)C)CC2=O)c(C(C)(C)C)cc1CO (stereo not drawn) | 229000 | 5.72 | 9.62 | –
Cc1cc(SC2=C(O)OC(CCc3cscn3)(C(C)C)CC2=O)c(C(C)(C)C)cc1CO (stereo not drawn) | 141000 | 5.55 | 8.89 | –
Cc1nc(CCC2(C(C)C)CC(=O)C(Sc3cc(C)c(CO)cc3C(C)(C)C)=C(O)O2)cs1 (stereo not drawn) | 210000 | 5.35 | 7.89 | –
Cc1cc(SC2=C(O)OC(CCc3scnc3C)(C(C)C)CC2=O)c(C(C)(C)C)cc1CO (stereo not drawn) | 164000 | 6.43 | – | Tmax [7]: 15 min; Cmax [12]: 0.77 µM
Cc1cc(SC2=C(O)OC(CCc3csc(CO)c3)(C(C)C)CC2=O)c(C(C)(C)C)cc1CO (stereo not drawn) | 210000 | 4.74 | 9.72 | –
Cc1cc(SC2=C(O)OC(CCc3ncsc3C(C)C)(C(C)C)CC2=O)c(C(C)(C)C)cc1CO (stereo not drawn) | 52000 | 5.00 | 8.24 | –
Cc1cc(SC2=C(O)OC(CCc3nc(C(C)C)cs3)(C(C)C)CC2=O)c(C(C)(C)C)cc1CO (stereo not drawn) | 84000 | 4.48 | 7.85 | –
Cc1cc(SC2=C(O)OC(CCc3ncsc3C)(C(C)C)CC2=O)c(C(C)(C)C)cc1CO (stereo not drawn) | 208000 | 5.74 | 8.89 | –
Cc1cc(SC2=C(O)OC(CCC3CCCO3)(C(C)C)CC2=O)c(C(C)(C)C)cc1CO (stereo not drawn) | – | – | 8.30 | –
Cc1cc(SC2=C(O)OC(CCc3ccoc3)(C(C)C)CC2=O)c(C(C)(C)C)cc1CO (stereo not drawn) | 199000 | 6.00 | 9.47 | half-life [5]: 336 min; AUC [6]: 241; Tmax [8]: 30 min; Cmax [10]: 54.4 µM
Cc1cc(SC2=C(O)OC(CCc3sccc3C)(C(C)C)CC2=O)c(C(C)(C)C)cc1CO (stereo not drawn) | 80000 | 6.55 | – | –
Cc1cc(SC2=C(O)OC(CCc3csc(N)n3)(C(C)C)CC2=O)c(C(C)(C)C)cc1CO (stereo not drawn) | > 200000 | 5.46 | 9.02 | –
Cc1cc(SC2=C(O)OC(CCc3ccc(N)cc3)(C(C)C)CC2=O)c(C(C)(C)C)cc1CO (racemic) | > 100000 | 6.30 | 9.37 | half-life [5]: 132 min; AUC [6]: 42; Tmax [8]: 30 min; Cmax [10]: 23 µM

Source: ChEMBL document CHEMBL1134529, “4-Hydroxy-5,6-dihydropyrones as inhibitors of HIV protease: the effect of heterocyclic substituents at C-6 on antiviral potency and pharmacokinetic parameters” (J Med Chem, 2001)
